Where “and” joins values, the source holds several entries; their conditions need not be identical. Identical values can stand only once. Counter-ions that a name gives are not always drawn.
Assays:
Test in all cases: Radioligand binding
[1] = molecular target: hA2AAR (Homo sapiens, UniProt P29274); details: for hA1/hA2A: selectivity ratio of Ki values
[2] = molecular target: T1, hA3AR (Homo sapiens, UniProt P0DMS8); details: for hA1/hA3 / hA2A/hA3: selectivity ratio of Ki values
T1 sequence (P0DMS8 1-318): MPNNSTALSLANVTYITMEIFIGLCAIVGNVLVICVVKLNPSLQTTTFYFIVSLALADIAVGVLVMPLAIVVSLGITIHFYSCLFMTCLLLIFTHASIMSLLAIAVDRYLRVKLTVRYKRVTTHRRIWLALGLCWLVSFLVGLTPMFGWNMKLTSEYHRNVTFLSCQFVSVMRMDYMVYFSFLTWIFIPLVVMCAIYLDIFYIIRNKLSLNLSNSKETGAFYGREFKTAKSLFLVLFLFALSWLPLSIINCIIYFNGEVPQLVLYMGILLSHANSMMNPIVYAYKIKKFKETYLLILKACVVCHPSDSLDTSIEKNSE
Procedure, shortened: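 Displacement of [125I]AB-MECA binding on membranes from CHO cells expressing recombinant hA3AR. […] ADA (3 units/mL) was present during membrane preparation, a 30 min 30 °C preincubation and radioligand incubation. DMSO was ≤2% final. At least six competitor concentrations spanning 3 log units were used. Incubations ended by GF/B filtration and three rinses.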

[3] = molecular target: T2, hA1AR (Homo sapiens, UniProt P30542); details: read-out: hA1 % of inhibition
T2 sequence (P30542 1-326): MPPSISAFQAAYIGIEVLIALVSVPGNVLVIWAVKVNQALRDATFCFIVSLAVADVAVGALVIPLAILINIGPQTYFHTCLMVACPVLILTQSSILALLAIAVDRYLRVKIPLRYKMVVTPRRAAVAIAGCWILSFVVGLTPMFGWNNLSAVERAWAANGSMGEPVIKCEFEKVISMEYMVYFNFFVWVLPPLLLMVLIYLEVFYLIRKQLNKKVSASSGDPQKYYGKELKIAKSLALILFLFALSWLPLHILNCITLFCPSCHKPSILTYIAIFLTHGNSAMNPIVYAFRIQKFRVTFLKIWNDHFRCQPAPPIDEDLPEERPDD
Procedure, shortened: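 Membranes came from CHO cells expressing recombinant hA1AR, labelled with [3H]R-PIA. ADA (3 units/mL) was present during membrane preparation, a 30 min 30 °C preincubation and radioligand incubation. Test compound was dissolved in DMSO and diluted in buffer, DMSO ≤2% final. Incubations ended by GF/B filtration and three buffer rinses. The read-out is % inhibition of specific binding at a single concentration.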

hA2AAR, sequence (P29274 whole entry): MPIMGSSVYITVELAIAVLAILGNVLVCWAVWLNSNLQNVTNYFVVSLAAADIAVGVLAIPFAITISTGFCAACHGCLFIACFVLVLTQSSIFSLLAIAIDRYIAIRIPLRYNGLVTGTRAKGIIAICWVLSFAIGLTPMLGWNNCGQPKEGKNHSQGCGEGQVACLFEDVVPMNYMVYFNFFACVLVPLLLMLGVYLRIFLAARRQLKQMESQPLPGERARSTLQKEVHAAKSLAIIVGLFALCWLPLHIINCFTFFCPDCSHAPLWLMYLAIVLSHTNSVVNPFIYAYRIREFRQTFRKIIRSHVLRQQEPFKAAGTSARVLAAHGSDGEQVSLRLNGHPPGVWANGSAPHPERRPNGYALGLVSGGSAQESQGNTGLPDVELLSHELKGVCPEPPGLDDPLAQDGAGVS

| Structure (SMILES) | hA1/hA2A [1] | hA1/hA3 [2] | hA2A/hA3 [2] | inhibition at 10 µM [3] | Ki [1] | Ki [2] |
| --- | --- | --- | --- | --- | --- | --- |
| Cn1cc2c(nc(NC(=O)Nc3ccc(CC(=O)NCCCCCNC(=S)Nc4ccc(-c5c6ccc(=O)cc-6oc6cc(O)ccc56)c(C(=O)O)c4)cc3)n3nc(-c4ccco4)nc23)n1 [Compound 16, 5-(3-(5-(2-(4-(3-(2-(furan-2-yl)-8-methyl-8H-pyrazolo[4,3-e][1,2,4]triazolo[1,5-c]pyrimidin-5-yl)ureido)phenyl)acetamido)pentyl)thioureido)-2-(6-hydroxy-3-oxo-3H-xanthen-9-yl)benzoate] | >94 | >103 | 1.1 | 21% | – | – |
| Cn1cc2c(nc(NC(=O)Nc3ccc(CC(=O)NCCOCCOCCN)cc3)n3nc(-c4ccco4)nc23)n1.O=C(O)C(F)(F)F [Compound 12, 2-(2-(2-(2-(4-(3-(2-(furan-2-yl)-8-methyl-8H-pyrazolo[4,3-e][1,2,4]triazolo[1,5-c]pyrimidin-5-yl)ureido)phenyl)acetamido)ethoxy)ethoxy)ethanamine trifluoroacetate salt] | >37.4 | >520 | 14 | – | – | – |
| Cn1cc2c(nc(NC(=O)Nc3ccc(CC(=O)NCCCOCCOCCOCCCNC(=S)Nc4ccc(-c5c6ccc(=O)cc-6oc6cc(O)ccc56)c(C(=O)O)c4)cc3)n3nc(-c4ccco4)nc23)n1 [Compound 18, 5-(3-(1-(4-(3-(2-(furan-2-yl)-8-methyl-8H-pyrazolo[4,3-e] [1,2,4]triazolo[1,5-c]pyrimidin-5-yl)ureido)phenyl)-2-oxo-7,10,13-trioxa-3-azahexadecan-16-yl)thioureido)-2-(6-hydroxy-3-oxo-3H-xanthen-9-yl)benzoate] | >109 | >48 | 0.44 | 32% | 91.5 nM | 207 nM |
| C#CCCCC(=O)Nc1nc2nn(C)cc2c2nc(-c3ccco3)nn12 [Compound 20, N-(2-(furan-2-yl)-8-methyl-8H-pyrazolo[4,3-e][1,2,4]triazolo[1,5-c]pyrimidin-5-yl)hex-5-ynamide] | – | – | 48.4 | – | – | – |
| Cn1cc2c(nc(NC(=O)Nc3ccc(CC(=O)NCCCOCCOCCOCCCNC(=O)OC(C)(C)C)cc3)n3nc(-c4ccco4)nc23)n1 [Compound 8, tert-Butyl (1-(4-(3-(2-(furan-2-yl)-8-methyl-8H-pyrazolo [4,3-e][1,2,4]triazolo[1,5-c]pyrimidin-5-yl)ureido)phenyl)-2-oxo-7,10,13-trioxa-3-azahexadecan-16-yl)carbamate] | >30.5 | >121.3 | 3.9 | – | – | – |
| Cn1cc2c(nc(NC(=O)Nc3ccc(CC(=O)NCCCCCN)cc3)n3nc(-c4ccco4)nc23)n1 [Compound 11, N-(5-aminopentyl)-2-(4-(3-(2-(furan-2-yl)-8-methyl-8H-pyrazolo[4,3-e][1,2,4]triazolo[1,5-c]pyrimidin-5-yl)ureido)phenyl) acetamide trifluoroacetate salt] | >49 | >3759 | 76.3 | – | – | – |
| Cn1cc2c(nc(NC(=O)Nc3ccc(CC(=O)NCCCCN)cc3)n3nc(-c4ccco4)nc23)n1 [Compound 10, N-(4-aminobutyl)-2-(4-(3-(2-(furan-2-yl)-8-methyl-8H-pyrazolo[4,3-e][1,2,4]triazolo[1,5-c]pyrimidin-5-yl)ureido)phenyl) acetamide trifluoroacetate salt] | >58 | >1666 | 28.6 | – | – | – |
| Cn1cc2c(nc(NC(=O)Nc3ccc(CC(=O)NCCCOCCOCCOCCCN)cc3)n3nc(-c4ccco4)nc23)n1.O=C(O)C(F)(F)F [Compound 13, N-(3-(2-(2-(3-aminopropoxy)ethoxy)ethoxy)propyl)-2-(4-(3-(2-(furan-2-yl)-8-methyl-8H-pyrazolo[4,3-e][1,2,4]triazolo[1,5-c]pyrimidin-5-yl)ureido)phenyl)acetamide trifluoroacetate salt] | >30 | >970 | 30.3 | – | – | – |
| C#CCCCCC(=O)Nc1nc2nn(C)cc2c2nc(-c3ccco3)nn12 [Compound 21, N-(2-(furan-2-yl)-8-methyl-8H-pyrazolo[4,3-e][1,2,4]triazolo[1,5-c]pyrimidin-5-yl)hept-6-ynamide] | 5.9 | 122 and 122.7 | 20.7 | – | – | – |
| Cn1cc2c(nc(NC(=O)Nc3ccc(CC(=O)NCCCCNC(=O)OC(C)(C)C)cc3)n3nc(-c4ccco4)nc23)n1 [Compound 5, tert-Butyl (4-(2-(4-(3-(2-(furan-2-yl)-8-methyl-8H-pyrazolo [4,3-e][1,2,4]triazolo[1,5-c]pyrimidin-5-yl)ureido)phenyl)acetamido)butyl)carbamate] | >33 | >2890 | 88 | – | – | – |

Continued, values first:

| hA1/hA2A [1] | hA1/hA3 [2] | hA2A/hA3 [2] | inhibition at 10 µM [3] | Ki [1] | Ki [2] | Structure (SMILES) |
| --- | --- | --- | --- | --- | --- | --- |
| >26.5 | >2237 | 84.1 | – | – | – | Cn1cc2c(nc(NC(=O)Nc3ccc(CC(=O)NCCCCCNC(=O)OC(C)(C)C)cc3)n3nc(-c4ccco4)nc23)n1 [Compound 6, tert-Butyl (5-(2-(4-(3-(2-(furan-2-yl)-8-methyl-8H-pyrazolo [4,3-e][1,2,4]triazolo[1,5-c]pyrimidin-5-yl)ureido)phenyl)acetamido)pentyl)carbamate] |
| >10 | – | – | – | – | – | Cn1cc2c(nc(NC(=O)Nc3ccc(CC(=O)O)cc3)n3nc(-c4ccco4)nc23)n1 [Compound 3, 2-(4-(3-(2-(furan-2-yl)-8-methyl-8H-pyrazolo [4,3-e] [1,2,4]triazolo[1,5-c]pyrimidin-5-yl)ureido)phenyl)acetic acid] |
| >20.7 | >781 | 37.6 | – | – | – | C#CCCCCCC(=O)Nc1nc2nn(C)cc2c2nc(-c3ccco3)nn12 [Compound 22, N-(2-(furan-2-yl)-8-methyl-8H-pyrazolo[4,3-e][1,2,4]triazolo[1,5-c]pyrimidin-5-yl)oct-7-ynamide] |
| – | >909 | 16.5 | 55% | – | – | C#CCCC(=O)Nc1nc2nn(C)cc2c2nc(-c3ccco3)nn12 [Compound 19, N-(2-(furan-2-yl)-8-methyl-8H-pyrazolo[4,3-e][1,2,4]triazolo[1,5-c]pyrimidin-5-yl)pent-4-ynamide] |
| >22 | >133.6 | 6.1 | – | – | – | Cn1cc2c(nc(NC(=O)Nc3ccc(CC(=O)NCCOCCOCCNC(=O)OC(C)(C)C)cc3)n3nc(-c4ccco4)nc23)n1 [Compound 7, tert-Butyl (2-(2-(2-(2-(4-(3-(2-(furan-2-yl)-8-methyl-8H-pyrazolo[4,3-e][1,2,4]triazolo[1,5-c]pyrimidin-5-yl)ureido)phenyl)acetamido)ethoxy)ethoxy)ethyl)carbamate] |
| >66 | >3636 | 54.5 | – | – | – | Cn1cc2c(nc(NC(=O)Nc3ccc(CC(=O)NCCCNC(=O)OC(C)(C)C)cc3)n3nc(-c4ccco4)nc23)n1 [Compound 4, tert-Butyl (3-(2-(4-(3-(2-(furan-2-yl)-8-methyl-8H-pyrazolo [4,3-e][1,2,4]triazolo[1,5-c]pyrimidin-5-yl)ureido)phenyl)acetamido)propyl)carbamate] |
| >57 | >1240 | 21.7 | – | – | – | Cn1cc2c(nc(NC(=O)Nc3ccc(CC(=O)NCCCN)cc3)n3nc(-c4ccco4)nc23)n1 [Compound 9, N-(3-aminopropyl)-2-(4-(3-(2-(furan-2-yl)-8-methyl-8H-pyrazolo[4,3-e][1,2,4]triazolo[1,5-c]pyrimidin-5-yl)ureido)phenyl) acetamide trifluoroacetate salt] |
